Measured values pooled from the literature.
Lines come from different studies, so protocols differ.
ADRB2: Beta-2 adrenergic receptor (ADRB2, Homo sapiens, UniProt P07550)
CNR2: Cannabinoid receptor 2 (CNR2, Homo sapiens, UniProt P34972)
Akr1b1: Aldo-keto reductase family 1 member B1 (Akr1b1, Rattus norvegicus, UniProt P07943)
MMP2: 72 kDa type IV collagenase (MMP2, Homo sapiens, UniProt P08253)
DDR1: Epithelial discoidin domain-containing receptor 1 (DDR1, Homo sapiens, UniProt Q08345)
Trpc6: Short transient receptor potential channel 6 (Trpc6, Mus musculus, UniProt Q61143)
HDAC10: Polyamine deacetylase HDAC10 (HDAC10, Homo sapiens, UniProt Q969S8)
CYP1B1: Cytochrome P450 1B1 (CYP1B1, Homo sapiens, UniProt Q16678)
SLC22A2: Solute carrier family 22 member 2 (SLC22A2, Homo sapiens, UniProt O15244)
P2RY6: P2Y purinoceptor 6 (P2RY6, Homo sapiens, UniProt Q15077)
SETD7: Histone-lysine N-methyltransferase SETD7 (SETD7, Homo sapiens, UniProt Q8WTS6)

Structure (SMILES)	target	assay	test system	conditions	IC50 [µM]
CCN1CCCC1CNC(=O)c1cc(S(=O)(=O)CC)c(N)cc1OC (stereo not drawn)	ADRB2	ligand displacement, radioligand	–	cell membranes	105
CN1CCN(c2ccc(Nc3ncc4cc(C#N)c(=O)n(C5CCCC5)c4n3)cc2)CC1	Protein kinase C epsilon type (PRKCE, Homo sapiens, UniProt Q02156)	enzyme activity, inhibitor	–	–	6.31
Cc1ccc(NC(=O)c2nc(-c3ccc(Cl)cc3Cl)n(-c3ccc(OS(=O)(=O)CCC(F)(F)F)cc3)c2C)nc1	CNR2	GTPγS binding, antagonist	–	cell membranes	0.4
O=C(c1ccc(-c2cccc(C(F)(F)F)c2)o1)N1CCN2CCC1CC2	Neuronal acetylcholine receptor subunit alpha-7 (CHRNA7, Homo sapiens, UniProt P36544)	ion current, two-electrode voltage clamp	–	oocytes	1.2
COc1ccc2nc(/N=C3/NC(=O)C(=Cc4ccc(Cl)cc4)S3)sc2c1	Akr1b1	enzyme activity, inhibitor, absorbance	–	pH 6.2	3.99
CCNC(=O)c1nc(-c2ccc3[nH]c(-c4nc(C)no4)cc3c2)c(C)[nH]1	MMP2	enzyme activity, inhibitor	–	–	> 20
Cc1c(C(=O)N[C@H]2CCC[C@H](O)C2)nc(-c2ccc(Cl)cc2Cl)n1-c1ccc(OS(=O)(=O)CCC(F)(F)F)cc1 (relative stereo)	CNR2	GTPγS binding, antagonist	–	cell membranes	0.425
Cc1cnc(-c2ccc(-c3ccc(NC(=O)Nc4c(F)cc(F)cc4F)cc3F)c3c2C(=O)NC3)[nH]1	DDR1	enzyme activity, inhibitor	–	–	0.0538
CN(C)CCC1(c2ccc(Cl)cc2)Cc2ccccc2C(=O)O1 (stereo not drawn)	ADRB2	ligand displacement, radioligand	–	cell membranes	86.8
O=C(c1ccc(Cl)s1)N(CCN1CCCC1)c1nc2ccccc2s1	Trpc6	calcium signal, fluorescence	–	–	8.8
Cn1nc(C(=O)NCc2ccc(C(=O)O)cc2)cc1-c1ccc2[nH]c(-c3cncnc3)cc2c1	MMP2	enzyme activity, inhibitor	–	–	> 20
CCCC[C@H](NC(=O)[C@H](C)c1c(C)[nH]c2ccc(O)cc12)c1ncc(-c2cc3ccccc3nc2OC)[nH]1	HDAC10	enzyme activity, inhibitor	–	–	0.43
CC(C)=CCc1c(O)cc(O)c2c1O[C@H](c1ccc(O)cc1)CC2=O	CYP1B1	enzyme activity, inhibitor, fluorescence	–	15 min, pH 7.4	0.41
Cc1c(C(=O)Nc2ccc(C(F)(F)F)cn2)nc(-c2ccc(Cl)cc2Cl)n1-c1ccc(OS(=O)(=O)CCC(F)(F)F)cc1	CNR2	GTPγS binding, antagonist	–	cell membranes	0.133
CCOCc1nc(O)c(-c2nnc(Cc3ccc(Cl)cn3)o2)c(O)c1-c1c(OC)cccc1OC	ADRB2	ligand displacement, radioligand	–	–	> 30
CC(=O)N[C@H]1CC(=O)NCCCC[C@@H](C(=O)N[C@@H](CCCNC(=N)N)C(=O)c2nc3ccc(C(=O)N[C@H](C(N)=O)C(C)C)cc3s2)NC(=O)[C@H](CC(C)C)NC1=O	Serine protease hepsin (HPN, Homo sapiens, UniProt P05981)	enzyme activity, inhibitor, fluorescence	–	with preincubation	0.0054
Cc1c(C(=O)N[C@H]2CCCC[C@H]2N)nc(-c2ccc(Cl)cc2Cl)n1-c1ccc(OS(=O)(=O)CCC(F)(F)F)cc1 (racemic)	CNR2	GTPγS binding, antagonist	–	cell membranes	0.805
CN(CCC(=O)O)C(=O)c1ccc2c(c1)CC[C@@H]1[C@@H]2CC[C@]2(C)C(c3cncc(F)c3)=CC[C@@H]12	Ileal sodium/bile acid cotransporter (SLC10A2, Homo sapiens, UniProt Q12908)	transporter uptake, inhibitor	–	–	49
CC(C)c1nc(CN(C)C(=O)N[C@@H](CCN2CCOCC2)C(=O)N[C@H](CC[C@H](Cc2ccccc2)NC(=O)OCc2cncs2)Cc2ccccc2)cs1	SLC22A2	transporter uptake, inhibitor	MDCK-II	–	33
Cc1noc(-c2cc3cc(-c4nc(C(=O)NCc5cccnc5)[nH]c4C)ccc3[nH]2)n1	MMP2	enzyme activity, inhibitor	–	–	> 20
CNC(=O)c1cc2c(Oc3ccc(NC(=O)C4(C(=O)Nc5ccc(F)cc5)CC4)cc3)ccnc2cc1OC	DDR1	enzyme activity, inhibitor, radiometric	–	–	0.013
CC(C)(C)OC(=O)NCC#Cc1ccc2c(c1)C=C([N+](=O)[O-])C(C(F)(F)F)O2 (stereo not drawn)	P2RY6	calcium signal, antagonist	–	–	~1
CCCC[C@H](NC(=O)C1CN(C)C1)c1ncc(-c2cc3ccccc3nc2OC)[nH]1	HDAC10	enzyme activity, inhibitor	–	–	0.075
Cc1noc(-c2cc3cc(-c4nc(C(=O)NCc5ccccc5)[nH]c4C)ccc3[nH]2)n1	MMP2	enzyme activity, inhibitor	–	–	> 20

Structure (SMILES)	target	assay	test system	conditions	IC50 [µM]
NC(=O)c1ccc[n+]([C@@H]2O[C@H](COP(=O)([O-])OP(=O)(O)OC[C@H]3O[C@@H](n4cnc5c(N)ncnc54)[C@H](O)[C@@H]3O)[C@@H](O)[C@H]2O)c1	Protein mono-ADP-ribosyltransferase PARP6 (PARP6, Homo sapiens, UniProt Q2NL67)	enzyme activity, inhibitor	–	–	87
COc1ccc2nc(/N=C3/NC(=O)C(=Cc4ccccc4)S3)sc2c1	Akr1b1	enzyme activity, inhibitor, absorbance	–	pH 6.2	> 50
CN1[C@@H]2CC[C@H]1C[C@@H](OC(=O)c1c[nH]c3ccccc13)C2	ADRB2	ligand displacement, radioligand	–	cell membranes	37.7
COc1ccc2c3ccnc(C(F)(F)F)c3n(CCCCN)c2c1	Serine/threonine-protein kinase haspin (HASPIN, Homo sapiens, UniProt Q8TF76)	enzyme activity, inhibitor, TR-FRET	–	–	0.1
COc1ccc2nc(/N=C3/NC(=O)C(=Cc4cc(OC)c(O)c(OC)c4)S3)sc2c1	Akr1b1	enzyme activity, inhibitor, absorbance	–	pH 6.2	10.5
Cc1noc(-c2cc3cc(-c4nc(C(=O)NCc5ccncc5)[nH]c4C)ccc3[nH]2)n1	MMP2	enzyme activity, inhibitor	–	–	> 20
NCC1OC(c2ccccc2)Cc2c1ccc(O)c2O (stereo not drawn)	ADRB2	ligand displacement, radioligand	–	cell membranes	84.7
O=C(O)C(=O)CC(=O)c1cccc(N(Cc2ccccc2)Cc2ccccc2)c1	Dual specificity protein phosphatase 3 (DUSP3, Homo sapiens, UniProt P51452)	enzyme activity, inhibitor, absorbance	–	pH 7	113
Cc1c(C(=O)NN2CCCCC2)nc(-c2ccc(Cl)cc2Cl)n1-c1ccc(OS(=O)(=O)CCC(C)(C)C)cc1	CNR2	GTPγS binding, antagonist	–	cell membranes	1.36
COc1cc(N)c(Cl)cc1C(=O)NC1CCN(CCCOc2ccc(F)cc2)CC1OC (stereo not drawn)	ADRB2	ligand displacement, radioligand	–	cell membranes	587
CC/C(=C(\c1ccccc1)c1ccc(OCCN(C)C)cc1)c1ccccc1	SETD7	enzyme activity, inhibitor	–	–	> 333
O=C(CCCCCCNC(=O)c1cnc(N(c2ccccc2)c2ccccc2Cl)nc1)NO	HDAC10	enzyme activity, inhibitor, fluorescence	–	–	2.52
Cc1noc(-c2cc3cc(-c4nc(C(=O)NCc5ccccn5)[nH]c4C)ccc3[nH]2)n1	MMP2	enzyme activity, inhibitor	–	–	> 20
CC/C(=C(\c1ccc(O)cc1)c1ccc(OCCN(C)C)cc1)c1ccccc1	SETD7	enzyme activity, inhibitor	–	–	> 333
CC(C)(C)n1nc(-c2ccc3nc(OC4CC4)ccc3c2)c(C(N)=O)c1N	Casein kinase I isoform alpha (CSNK1A1, Homo sapiens, UniProt P48729)	cell-free assay, inhibitor	–	–	> 10
CCC1(c2ccc(C)cc2)C(=O)N(C(=O)OC(C)C)N1C(=O)OC(C)C (stereo not drawn)	Protein phosphatase methylesterase 1 (Mus musculus, UniProt Q8BVQ5)	enzyme activity, inhibitor	–	–	1.3
CC[C@H](C)[C@H](NC(C)=O)C(=O)N[C@@H](CCC(=O)O)C(=O)N[C@H](C(=O)N[C@H](C=O)CC(=O)O)[C@@H](C)O	Caspase-2 (Homo sapiens, UniProt P42575)	enzyme activity, inhibitor	–	–	0.109
Cc1noc(-c2cc3cc(-c4nc(C(N)=O)[nH]c4C)ccc3[nH]2)n1	MMP2	enzyme activity, inhibitor	–	–	> 20
O=C(O)CSc1nnc(Br)n1-c1ccc(C2CC2)c2ccccc12	SLC22A2	transporter uptake, inhibitor	MDCK-II	5 min	> 300
O=[N+]([O-])C1=Cc2ccccc2OC1C(F)(F)F (stereo not drawn)	P2RY6	calcium signal, antagonist, fluorescence	–	–	2.62
COc1cccc2sc(N(CCN3CCCC3)C(=O)c3ccc(Cl)s3)nc12	Trpc6	calcium signal, fluorescence	–	–	63.9
COc1cc(O)c(CC=C(C)C)c(O)c1C(=O)/C=C/c1ccc(O)cc1	CYP1B1	enzyme activity, inhibitor, fluorescence	–	15 min, pH 7.4	0.34
COc1ccc2nc(N(CCN3CCCC3)C(=O)c3ccc(Cl)s3)sc2c1	Trpc6	calcium signal, fluorescence	–	–	33
CCCN(CCCCOCCOCCOCCOCC(=O)N[C@H](C(=O)N1C[C@H](O)C[C@H]1C(=O)NCc1ccc(-c2scnc2C)cc1)C(C)(C)C)C[C@@H](C)NC(=O)c1ccc(-c2noc(C(F)(F)F)n2)cc1	Histone deacetylase 7 (HDAC7, Homo sapiens, UniProt Q8WUI4)	enzyme activity, inhibitor, fluorescence	–	–	0.13
